We go through 11 compounds from ChEMBL document CHEMBL1124327, “Synthesis and structure-activity relationships of 2-substituted-6-(dimethylamino)-9-(4-methylbenzyl)-9H-purines with antirhinovirus activity” (J Med Chem, 1989).

The structures appear in SMILES notation. A value given as a limit tells only on which side of the number the result lay.

Test [1] can be described thus: Compound was tested for anti-rhinovirus type 1B activity in a plaque inhibition assay using monolayers of M-HeLa cells. The class given is functional, cell-based. The conditions noted are these: Homo sapiens.
Test [2] concerns Enterovirus. The experiment in a line: Inhibitory concentration against Rhinovirus 13. The class given is functional, organism-based.
Test [3] deals with Enterovirus. The test can be described thus: Inhibition of plaque formation at 8 uM concentration against Rhinovirus 5. The class given is functional, organism-based.
The subject of test [4] is Enterovirus. The experiment in a line: Inhibitory concentration against Rhinovirus 1B. Type of test: functional, organism-based. The gist of the method:
(§1)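 Plaque reduction assay against rhinovirus 1B in M-HeLa cell monolayers. IC50 is the concentration giving 50% reduction of plaque formation; pI50 is taken as log (1000/IC50). A reference antiviral was run as a control.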

Test [5] concerns Enterovirus. The experiment in a line: Inhibitory concentration against Rhinovirus 15. The class given is functional, organism-based.
In test [6] the test system is Enterovirus. The experiment in a line: Inhibitory concentration against Rhinovirus 9. Type of test: functional, organism-based.
For test [7], the system named is Enterovirus. The experiment in a line: Inhibition of plaque formation at 2.5 uM concentration against Rhinovirus 3. Type of test: functional.
In test [8] the test system is Enterovirus. The test can be described thus: Inhibitory concentration against Rhinovirus 1A. The class given is functional, organism-based.
In test [9] the test system is rhinovirus B14. The test can be described thus: Inhibitory concentration against Rhinovirus 14. The class given is functional, organism-based, Enterovirus. The conditions noted are these: Rhinovirus B.
Test [10] concerns Enterovirus. The test can be described thus: Inhibitory concentration against Rhinovirus 12. Type of test: functional, organism-based.
The test system of test [11] is Enterovirus. The experiment in a line: Inhibitory concentration against Rhinovirus 2. The class given is functional, organism-based.
For test [12], the system named is Enterovirus. The test can be described thus: Inhibitory concentration against rhinovirus 16. Type of test: functional, organism-based.
The test system of test [13] is Enterovirus. The experiment in a line: Inhibitory concentration against rhinovirus 5. The class given is functional, organism-based.
Test [14] concerns Enterovirus. The experiment in a line: Inhibitory concentration against rhinovirus 19. The class given is functional, organism-based.
Test [15] relates to rhinovirus B14. The test can be described thus: Inhibitory concentration against rhinovirus 14. Type of test: functional, organism-based, Enterovirus. As to conditions: Rhinovirus B.
The subject of test [16] is Enterovirus. The test can be described thus: Inhibitory concentration against rhinovirus 8. The class given is functional, organism-based.
The subject of test [17] is Enterovirus. The experiment in a line: Inhibitory concentration against rhinovirus 1B. The class given is functional, organism-based. In outline: as §1
Test [18] deals with Enterovirus. The experiment in a line: Inhibitory concentration against rhinovirus 30. Type of test: functional, organism-based.
Test [19] has as its system Enterovirus. The test can be described thus: Inhibitory concentration against rhinovirus 15. Type of test: functional, organism-based.
The subject of test [20] is Enterovirus. The experiment in a line: Inhibitory concentration against rhinovirus 9. Type of test: functional, organism-based.
Test [21] relates to Enterovirus. The test can be described thus: Inhibitory concentration against rhinovirus 1A. The class given is functional, organism-based.
Test [22] has as its system Enterovirus. The experiment in a line: Inhibitory concentration against rhinovirus 4. Type of test: functional, organism-based.
The test system of test [23] is Enterovirus. The test can be described thus: Inhibitory concentration against rhinovirus 21. Type of test: functional, organism-based.
Test [24] has as its system Enterovirus. The test can be described thus: Inhibitory concentration against rhinovirus 3. The class given is functional, organism-based.
In test [25] the test system is Enterovirus. The experiment in a line: Inhibitory concentration against rhinovirus 31. Type of test: functional, organism-based.
In test [26] the test system is Enterovirus. The experiment in a line: Inhibitory concentration against rhinovirus 13. Type of test: functional, organism-based.
The test system of test [27] is Enterovirus. The test can be described thus: Inhibitory concentration against rhinovirus 29. Type of test: functional, organism-based.
Test [28] relates to Enterovirus. The test can be described thus: Inhibitory concentration against rhinovirus 18. Type of test: functional, organism-based.
The species entered for a further test is Homo sapiens. The test can be described thus: Inhibition of plaque formation at 8 uM concentration. Type of test: functional.

Usually IC50 stands for the midpoint of a concentration-inhibition curve. A lower IC50 goes with higher potency. Turning to `CCc1nc(N(C)C)c2ncn(Cc3ccc(C)cc3)c2n1`, in [1], the IC50 worked out at 2.3 µM.

`CSc1nc(N(C)C)c2ncn(Cc3ccc(C)cc3)c2n1`: the midpoint of inhibition in [1], the IC50, lay at 0.34 µM.

A word on the Inhibition: it is the percentage by which the read-out fell short of the control. Lower therefore signals little suppression. For orientation: inhibition means the relative decrease from the control value, in per cent. Higher therefore signals a strong effect. Regarding `Cc1ccc(Cn2cnc3c(N(C)C)nc(C(F)(F)F)nc32)cc1`, the IC50 in the test on Enterovirus [2] came to 2.6 µM; in the test on Enterovirus [4] it was 0.03 µM; in test [1], 0.03 µM; in the test on Enterovirus [5], 1 µM; in the test with Enterovirus [6], 0.35 µM; with Enterovirus [8], 0.1 µM. Besides, the IC50 with rhinovirus B14 [9] stood at 1.2 µM; with Enterovirus [10], 2.6 µM; in the test with Enterovirus [11], 5.7 µM. In addition, in the test on Enterovirus [3], the Inhibition amounted to 18%. Further, at 2.5 µM the inhibition with Enterovirus [7] was 43%.

Consider `Cc1ccc(Cn2cnc3c(N(C)C)nc(C)nc32)cc1`, for which half-maximal inhibition in test [1] (IC50) required 0.8 µM.

With `Cc1ccc(Cn2cnc3c(N(C)C)nc(F)nc32)cc1`, the IC50 in test [1] stood at 0.34 µM.

Take `CNc1nc(N(C)C)c2ncn(Cc3ccc(C)cc3)c2n1`: the midpoint of inhibition in test [1], the IC50, lay at 4.7 µM.

Consider `Cc1ccc(Cn2cnc3c(N(C)C)nc(N)nc32)cc1`, for which inhibition in test [1] was half-maximal at 31 µM (IC50).

On to `Cc1ccc(Cn2cnc3c(N(C)C)ncnc32)cc1`, for which half-maximal inhibition in test [1] (IC50) was put at 8.6 µM.

In turn, `Cc1ccc(Cn2cnc3c(N(C)C)nc(Cl)nc32)cc1` had an IC50 in [1] of 0.08 µM.

Regarding `Cc1ccc(Cn2cnc3c(N(C)C)nc(N(C)C)nc32)cc1`, the concentration for half-maximal inhibition (IC50) was > 20 µM in the test on Enterovirus [12]; 17.7 µM with Enterovirus [13]; > 20 µM in the test on Enterovirus [14]; 7.9 µM with rhinovirus B14 [15]; 14 µM in the test with Enterovirus [16]; 1.1 µM with Enterovirus [17]. In addition, the IC50 is 1.1 µM in test [1]; 2.9 µM in the test on Enterovirus [18]; > 10 µM in the test on Enterovirus [19]; 3.5 µM with Enterovirus [20]; < 1.2 µM in the test on Enterovirus [21]; > 10 µM in the test on Enterovirus [22]. For the same compound, the IC50 is > 20 µM in the test with Enterovirus [23]; 3.1 µM with Enterovirus [11]; > 10 µM in the test with Enterovirus [24]; 15.1 µM in the test with Enterovirus [25]; 13 µM with Enterovirus [26]; 4.9 µM in the test with Enterovirus [27]. Moreover, half-maximal inhibition in the test with Enterovirus [28] (IC50) was put at 8.3 µM.

In the case of `Cc1ccc(Cn2cnc3c(N(C)C)nc(S(C)(=O)=O)nc32)cc1`, the inhibition in the test listed under Homo sapiens is 24%. The compound also came in with an IC50 in [1] of 25 µM.
